High-throughput results: PubChem BioAssay, Sanford-Burnham Center for Chemical Genomics
An excerpt weighted towards active compounds, which were near 1.3% of everything screened.
HKDC1 inh: inhibitors of human hexokinase HKDC1; recombinant HKDC1, G6PDH/diaphorase resazurin coupled fluorescence; inhibition, % at 20 µM; 0.16% of 340,000 active; Q2TB90; AID 493160;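 active = inhibition above about 35% when tested at 20 µM, limit read from the data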;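 also: plate controls were DMSO wells with enzyme for no effect and DMSO wells lacking enzyme for full effect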
Target sequence (Q2TB90 whole entry, looked up): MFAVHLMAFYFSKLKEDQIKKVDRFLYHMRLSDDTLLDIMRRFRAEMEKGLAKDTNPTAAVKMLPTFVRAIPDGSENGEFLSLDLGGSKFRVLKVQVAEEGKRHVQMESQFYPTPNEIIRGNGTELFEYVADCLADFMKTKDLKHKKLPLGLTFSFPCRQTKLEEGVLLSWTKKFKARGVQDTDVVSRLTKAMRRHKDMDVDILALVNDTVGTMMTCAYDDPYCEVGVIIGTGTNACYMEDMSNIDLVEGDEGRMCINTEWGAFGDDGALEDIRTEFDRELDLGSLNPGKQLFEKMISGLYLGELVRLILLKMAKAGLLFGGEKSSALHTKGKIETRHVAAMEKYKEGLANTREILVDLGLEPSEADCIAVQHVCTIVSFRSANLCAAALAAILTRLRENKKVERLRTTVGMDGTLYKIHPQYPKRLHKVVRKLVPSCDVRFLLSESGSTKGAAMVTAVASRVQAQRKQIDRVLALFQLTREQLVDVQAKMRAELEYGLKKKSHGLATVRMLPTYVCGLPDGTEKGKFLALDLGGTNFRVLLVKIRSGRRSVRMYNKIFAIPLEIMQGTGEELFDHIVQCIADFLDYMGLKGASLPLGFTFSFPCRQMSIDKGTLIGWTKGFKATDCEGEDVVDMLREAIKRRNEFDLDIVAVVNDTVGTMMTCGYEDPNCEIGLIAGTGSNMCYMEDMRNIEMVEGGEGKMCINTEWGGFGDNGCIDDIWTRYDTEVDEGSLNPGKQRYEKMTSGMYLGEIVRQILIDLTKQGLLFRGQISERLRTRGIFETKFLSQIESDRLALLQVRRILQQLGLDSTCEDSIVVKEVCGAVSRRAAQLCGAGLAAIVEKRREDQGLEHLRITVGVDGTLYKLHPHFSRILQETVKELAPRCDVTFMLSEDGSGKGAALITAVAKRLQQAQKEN
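Assay system: in-house recombinant HK5 (HKDC1) enzyme. Input: HKDC1 at 5 µg/mL. Medium: Tris pH 8.0 buffer with MgCl2, Tween-20, BSA, BME. Dosing: single 20 µM dose. Schedule: 90 min reaction incubation at room temperature, dark. Signal: resazurin-to-resorufin fluorescence via G6PDH and diaphorase coupling, 525/613 nm. Controls: DMSO-enzyme wells negative, buffer-substituted wells positive.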
G6PDH counter: counter-screen for G6PDH assay hits: L. mesenteroides G6PDH inhibition; Purified L. mesenteroides G6PDH, diaphorase/resazurin coupled fluorescence, 45 min; inhibition, % at 5 µM; 0.12% of 200,000 active; AID 1020; in the data active = inhibition above about 50%
Diaph inh CS: counter-screen for diaphorase-based assays: diaphorase inhibitors and chemical oxidizers. AID 1217. inhibition, % at 20 µM. 0.69% of 190,000 active. diaphorase resazurin-to-resorufin fluorescence, NADH, 16 min; bacterial (C. kluyveri) enzyme, not human;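 active = primary screen inhibition at 20 µM above a set limit, cut at about 50% in these data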;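 also: plate controls were DMSO with full reaction for no effect and wells lacking NADH for full effect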
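Assay system – diaphorase enzyme from Clostridium kluyveri · Amount – diaphorase 0.14 U/mL (working solution) · Times – reaction incubation of 16 min at room temperature · Controls – No-NADH positive control and DMSO neutral control · Signal – resorufin fluorescence 544/590 nm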
Diaphorase act: diaphorase activation or chemical reduction counter-screen | Diaphorase/resazurin coupled assay, resorufin fluorescence, 16 min; hits give high values; 1 = vehicle wells, 0 = NADH-free wells | activation factor at 20 µM | 0.005% of 190,000 active;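 active = diaphorase activity raised at least twofold by the compound at 20 µM; inactive = activation factor below 2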
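test system = bacterial diaphorase enzyme (C. kluyveri) | quantity = enzyme 0.07 U/mL final | reagent = NADH substrate 0.114 mM plus resazurin dye 0.1 mM, final | incubation = 16 min enzyme reaction, ambient temperature | buffer or medium = HEPES pH 7.4 buffer with MgCl2 and Tween 20 | signal = fluorescence of resorufin, 544 nm excitation, 590 nm emission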
PfG6PD inh: PfG6PD (Plasmodium falciparum) enzyme inhibition | PfGluPho enzyme, NADPH resazurin-diaphorase fluorescence | inhibition, % at 20 µM | 0.78% of 350,000 active | AID 504690;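 active = inhibition reaching at least a set limit at 20 µM in the primary screen, cut at about 59% in these data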;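 also: 0% = DMSO wells with substrate and 100% = DMSO wells lacking glucose-6-phosphate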
HKDC1 act conf: HKDC1 (human) activation, single-dose confirmed; shares compounds with HKDC1 inh; recombinant HKDC1, G6PDH/diaphorase resazurin fluorescence; hits give low values; inhibition, % at 20 µM; 14% of 740 active; AID 504708;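 active = inhibition at or below a set negative limit, negative inhibition meaning the enzyme was activated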
PfGluPho conf: confirmation of Plasmodium falciparum G6PD inhibitors | recombinant PfGluPho, NADPH-diaphorase-resazurin fluorescence | shares compounds with PfG6PD inh | inhibition, % at 20 µM | 34% of 2,400 active;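 active = inhibition of at least 50% at 20 µM in any single replicate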;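 also: 0% = DMSO with substrate and 100% = DMSO lacking glucose-6-phosphate substrate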
Diaphorase 10uM: inhibits diaphorase or oxidizes, flagging false PfG6PD hits. inhibition, % at 20 µM. 39% of 820 active. diaphorase-coupled resazurin reduction, fluorescence, NADPH 10 uM. shares compounds with PfG6PD inh;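 active = average inhibition reaching 50% or more with the compound at 20 µM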;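 also: resorufin red fluorescence formed as diaphorase reduces resazurin using NADPH; 0% = DMSO with enzyme and 100% = DMSO without enzyme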
Diaph ctr 30uM: inhibits diaphorase or oxidizes, flagging false PfG6PD hits; shares compounds with PfG6PD inh; Diaphorase/resazurin coupled assay, resorufin fluorescence, 30 uM NADPH; inhibition, % at 20 µM; 29% of 820 active;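 active = inhibition averaging 50% or more, tested at 20 µM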;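 also: 0% = DMSO with enzyme and 100% = DMSO wells lacking diaphorase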
* hit, by the source's call; x = no result shown; ! = not confirmed by another sample.

SMILES	HKDC1 inh	G6PDH counter	Diaph inh CS	Diaphorase act	PfG6PD inh	HKDC1 act conf	PfGluPho conf	Diaphorase 10uM	Diaph ctr 30uM
CCN(C(=O)COC(=O)/C(C#N)=C/c1cc(C)n(CCOC)c1C)c1c(N)n(Cc2ccccc2)c(=O)[nH]c1=O	-4	x	x	x	-11	x	x	x	x
CC(C)O/N=C1\C(=O)N(c2ccccc2)c2ccccc21	-7	2	14	0.9	2	x	x	x	x
C/C(=N\NC(=O)c1c(C)nc2ccccn12)c1ccc(O)cc1O	-45	x	x	x	-9	-8	x	x	x
COCC(=O)OC1CCn2c1nc1c2C(=O)C(C)=C(NC(C)=O)C1=O (centres undefined)	68*	x	x	x	123*	79	104*	99*	89*
O=c1cc(O)c2sc(Nc3ccc(Cl)c(F)c3)nc2[nH]1	39*	x	x	x	30	-8	x	x	x
O=C(NC(=S)NNC(=O)c1ccccc1O)c1ccco1	-44	6	37	0.6	-33	15	x	x	x
COc1ccccc1CNS(=O)(=O)CCNC1CCCCC1	-2	x	x	x	-7	x	x	x	x
COc1cc(N)c2ncccc2c1SC	x	x	x	x	66*	x	62*	-9	8
O=C1C=CC(=O)c2c(O)c(N3CCN(CCO)CC3)c(Cl)c(O)c21	32	x	x	x	103*	10	89*	54*	57*
Clc1ccc(Nc2ncnc3c2cnn3-c2ccccc2)cc1	0	-42	16	0.8	111*	x	19	x	x
CC(=NNC(=S)N1CCN(c2ccccn2)CC1)c1ccccn1	-21	x	x	x	84*	x	30	x	x
CCOC(=O)c1c(-c2ccc(C)o2)csc1NC(=S)NC(=O)c1cccs1	-1	10	29	0.7	19	x	x	x	x
O=C(COC(=O)c1n[nH]c2ccccc12)c1cccc(Br)c1	38*	x	x	x	13	-30*	x	x	x
COc1ccc(N2CCN(C(=O)CSc3nc(C)cs3)CC2)cc1	0	x	x	x	-4	x	x	x	x
CCOC(=O)c1sc(N)c(C(=O)OCC)c1C	9	x	x	x	13	x	x	x	x
O=C1C=CC(=O)c2c(O)c(N3CCN(CCOCCO)CC3)c(Br)c(O)c21	46*	x	x	x	115*	11	87*	61*	53*
CN1CCN(C(=O)CCNC(=O)Cn2cnc3ccccc3c2=O)CC1	-4	x	x	x	8	x	x	x	x
O=C1CC(N2CCN(c3ccc(O)cc3)CC2)C(=O)N1c1ccc2c(c1)OCO2 (centres undefined)	-4	16	31	0.7	60*	x	29	x	x
CC1(C)CC(=O)C2=C(C1)NC1=C(C(=O)c3ccccc31)C2c1ccc(Cl)cc1 (centres undefined)	9	17	21	0.8	68*	x	14	x	x
CC(C)NC(=O)Cn1cc(C(=O)COc2ccccc2)c2ccccc21	-8	-4	-2	1	15	x	x	x	x
O=C1OC(c2ccc3ccccc3c2O)(c2ccc3ccccc3c2O)c2ccccc21	36*	x	x	x	75*	15	57*	15	11
CC(=O)c1cccc(NC(=O)c2ccc(-c3ccccc3[N+](=O)[O-])o2)c1	7	9	23	0.8	61*	x	22	x	x
CCn1c2ccccc2c2nc3cc(S(=O)(=O)N4CCOCC4)ccc3nc21	-61	0	19	0.8	100*	-47*	61*	-9	3
Cc1ccc(NNC(=O)Nc2ccc(Cl)cc2)nn1	2	x	x	x	68*	x	26	x	x
Clc1ccc2ncc(-c3nnnn3-c3ccccc3)c(-c3ccccc3)c2c1	4	12	21	0.8	26	x	x	x	x
SMILES	HKDC1 inh	G6PDH counter	Diaph inh CS	Diaphorase act	PfG6PD inh	HKDC1 act conf	PfGluPho conf	Diaphorase 10uM	Diaph ctr 30uM
O=C1C(=C(I)I)c2ccccc2-c2ccccc21	61*	x	x	x	104*	32	60*	61*	70*
COc1cc(C(=O)O/N=C2\C=CC(=O)C=C2C)cc(OC)c1OC	-7	-8	58*	0.4	67*	x	63*	27	15
CCNC(=S)N/N=C/c1cccc(OCc2c(F)cccc2Cl)c1	-3	13	7	0.9	60*	x	-22	x	x
O=C(N=Nc1c(O)[nH]c2ccc(F)cc12)c1ccc(NS(=O)(=O)c2cccs2)cc1	15	x	x	x	1	x	x	x	x
N#Cc1c([N+](=O)[O-])cc([N+](=O)[O-])cc1S(=O)(=O)Cc1ccccc1	34	x	x	x	109*	20	100*	91*	92*
Cc1ccc2cc(NC(=O)c3cccc(F)c3)ccc2n1	-5	x	x	x	43	x	x	x	x
Cc1nc2ccccc2n1Cc1ccccc1Br	-4	x	x	x	-2	x	x	x	x
